Experimental data: ChEMBL document CHEMBL1128460, “Design, synthesis, and structure-activity relationships of a new series of alpha-adrenergic agonists: spiro[(1,3-diazacyclopent-1-ene)-5,2'-(1',2',3',4'- tetrahydronaphthalene)]” (J Med Chem, 1995)

How the values were obtained:
[1] = molecular target: T1, Alpha-2A adrenergic receptor (Homo sapiens, UniProt P08913); assay: Binding affinity towards Alpha-2A adrenergic receptor in human platelets using [3H]RX-821002 as radioligand
T1 sequence (P08913 whole entry): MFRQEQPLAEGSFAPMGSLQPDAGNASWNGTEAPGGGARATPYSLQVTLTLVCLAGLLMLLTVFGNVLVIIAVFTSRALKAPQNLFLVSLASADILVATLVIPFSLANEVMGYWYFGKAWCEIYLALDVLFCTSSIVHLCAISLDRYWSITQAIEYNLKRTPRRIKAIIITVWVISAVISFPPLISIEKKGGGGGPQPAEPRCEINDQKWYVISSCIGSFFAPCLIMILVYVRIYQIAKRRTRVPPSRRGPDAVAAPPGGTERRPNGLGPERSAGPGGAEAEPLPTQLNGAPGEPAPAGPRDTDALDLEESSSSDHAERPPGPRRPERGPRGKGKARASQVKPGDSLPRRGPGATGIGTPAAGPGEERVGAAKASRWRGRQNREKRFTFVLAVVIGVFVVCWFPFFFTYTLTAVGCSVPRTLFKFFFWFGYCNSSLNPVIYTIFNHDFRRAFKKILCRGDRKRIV
Method in brief: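 Human platelet membranes with [3H]RX821002 (1.5 nM), nonspecific binding with phentolamine (10 µM). Displacement at nine concentrations spanning 3 orders of magnitude, IC50 by log-probit analysis, converted to Ki using Scatchard Kd. ≥3 independent duplicate experiments.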

[2] = molecular target: T2, Alpha-2B adrenergic receptor (Rattus norvegicus, UniProt P19328); assay: Binding affinity towards Alpha-2B adrenergic receptor in neonatal rat lung using [3H]-RX-821002 as radioligand
T2 sequence (P19328 whole entry): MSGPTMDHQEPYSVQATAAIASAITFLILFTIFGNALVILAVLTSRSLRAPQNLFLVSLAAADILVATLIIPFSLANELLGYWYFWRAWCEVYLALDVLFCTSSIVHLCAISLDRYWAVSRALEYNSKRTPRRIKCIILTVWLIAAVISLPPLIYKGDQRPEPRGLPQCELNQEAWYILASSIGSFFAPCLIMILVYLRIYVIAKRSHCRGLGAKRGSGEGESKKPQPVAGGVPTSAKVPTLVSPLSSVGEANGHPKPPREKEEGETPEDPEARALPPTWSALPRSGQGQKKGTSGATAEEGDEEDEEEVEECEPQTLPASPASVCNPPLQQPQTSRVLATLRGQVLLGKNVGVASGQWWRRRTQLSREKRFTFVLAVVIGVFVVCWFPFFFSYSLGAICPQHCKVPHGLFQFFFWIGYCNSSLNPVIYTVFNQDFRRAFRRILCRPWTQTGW
Method in brief: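 Neonatal rat lung membranes with [3H]RX821002 (0.5 nM), nonspecific binding with phentolamine (10 µM). Nine concentrations over 3 log units, IC50 by log-probit, Ki by Cheng–Prusoff with Scatchard-derived Kd. ≥3 independent experiments in duplicate.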

[3] = molecular target: T3, Adrenergic receptor alpha (Rattus norvegicus) (UniProt P15823+P23944+P43140+P22086+P19328+P22909); assay: Alpha adrenergic activity was evaluated as concentration (iv) which increases the arterial pressure by 20 mmHg in the pithed rat; format: functional, organism-based; conditions: Artery
Canis familiaris [4] = species: Canis familiaris; assay: Effective concentration for the agonist in the isolated blood vessel using in vitro saphenous vein; format: functional; conditions: Canis lupus familiaris
Method in brief: (§1)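 Vessel segments from mongrel dogs (15–25 kg) anesthetized with pentobarbital (30 mg/kg iv), mounted for isometric tension in physiological saline. Equilibrated 90 min with bath changes every 30 min, rauwolscine (10^-7 M) present throughout. Primed with KCl (100 mM), then phenylephrine (1 µM). Agonist concentration–response curves run at half-log steps, giving EC50 (µM) and Emax as % of phenylephrine maximum; mean ±SD.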

[5] = Ratio of C20 obtained in the absence or presence of [C20 (1 mg of yohimbine.) / C20 (control)]; format: functional
Method in brief: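 Pithed rat arterial pressure assay with tertatolol (100 mg/kg) pretreatment, then yohimbine (1 mg/kg) 10 min later. Cumulative iv agonist doses given at 20 s intervals after a further 10 min, C20 (+20 mmHg dose) obtained. Ratio expressed as C20(yohimbine)/C20(control); 3–6 determinations.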

[6] = molecular target: T3, Adrenergic receptor alpha (Rattus norvegicus); assay: Alpha adrenergic activity was evaluated as maximal pressure response caused by agonist, expressed in mmHg (the maximum obtained with phenylephrine is 150 mmHg).; format: functional
Canis familiaris [7] = species: Canis familiaris; assay: Maximal contractile response obtained with the agonist (expressed as a percentage of the maximal contraction to phenylephrine in the dog femoral artery); format: functional, Canis lupus familiaris; method in brief: as §1
Canis familiaris [8] = species: Canis familiaris; assay: Effective concentration for the agonist in the isolated blood vessel using in vitro femoral artery; format: functional; conditions: Canis lupus familiaris; method in brief: as §1
[9] = molecular target: T4, Adrenergic receptor alpha-1 (Rattus norvegicus, UniProt P15823+P23944+P43140); assay: Displacement of [3H]prazosin from rat cortex Alpha-1 adrenergic receptor
T4 sequence (P15823 whole entry): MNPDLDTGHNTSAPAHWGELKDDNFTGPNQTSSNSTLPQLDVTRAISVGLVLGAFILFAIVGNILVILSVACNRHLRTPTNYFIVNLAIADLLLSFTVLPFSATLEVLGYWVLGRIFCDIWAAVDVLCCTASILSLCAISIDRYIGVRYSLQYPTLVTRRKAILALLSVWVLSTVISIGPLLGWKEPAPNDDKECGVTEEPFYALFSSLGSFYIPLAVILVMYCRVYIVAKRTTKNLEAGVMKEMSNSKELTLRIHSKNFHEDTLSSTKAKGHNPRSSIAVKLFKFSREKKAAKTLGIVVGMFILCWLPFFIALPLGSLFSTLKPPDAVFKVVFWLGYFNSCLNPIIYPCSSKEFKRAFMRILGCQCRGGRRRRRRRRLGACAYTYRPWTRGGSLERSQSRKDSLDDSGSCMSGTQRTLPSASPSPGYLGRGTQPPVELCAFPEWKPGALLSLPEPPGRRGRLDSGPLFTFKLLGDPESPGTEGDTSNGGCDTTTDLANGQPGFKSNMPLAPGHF
T4 sequence (P23944 whole entry): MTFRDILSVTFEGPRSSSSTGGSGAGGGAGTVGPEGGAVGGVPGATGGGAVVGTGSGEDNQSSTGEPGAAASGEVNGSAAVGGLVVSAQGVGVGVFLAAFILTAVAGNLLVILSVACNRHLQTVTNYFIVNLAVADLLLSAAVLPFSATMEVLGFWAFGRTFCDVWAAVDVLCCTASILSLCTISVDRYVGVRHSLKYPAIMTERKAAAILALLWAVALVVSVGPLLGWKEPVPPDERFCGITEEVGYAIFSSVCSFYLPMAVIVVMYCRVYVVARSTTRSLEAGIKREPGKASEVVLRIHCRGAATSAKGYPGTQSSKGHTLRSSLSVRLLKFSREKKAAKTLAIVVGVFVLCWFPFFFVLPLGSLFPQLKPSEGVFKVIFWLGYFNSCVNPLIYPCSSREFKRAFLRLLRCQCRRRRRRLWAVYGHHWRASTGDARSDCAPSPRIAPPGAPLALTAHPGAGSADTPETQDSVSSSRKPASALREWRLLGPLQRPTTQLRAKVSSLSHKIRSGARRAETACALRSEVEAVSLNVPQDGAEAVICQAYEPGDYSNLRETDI
T4 sequence (P43140 whole entry): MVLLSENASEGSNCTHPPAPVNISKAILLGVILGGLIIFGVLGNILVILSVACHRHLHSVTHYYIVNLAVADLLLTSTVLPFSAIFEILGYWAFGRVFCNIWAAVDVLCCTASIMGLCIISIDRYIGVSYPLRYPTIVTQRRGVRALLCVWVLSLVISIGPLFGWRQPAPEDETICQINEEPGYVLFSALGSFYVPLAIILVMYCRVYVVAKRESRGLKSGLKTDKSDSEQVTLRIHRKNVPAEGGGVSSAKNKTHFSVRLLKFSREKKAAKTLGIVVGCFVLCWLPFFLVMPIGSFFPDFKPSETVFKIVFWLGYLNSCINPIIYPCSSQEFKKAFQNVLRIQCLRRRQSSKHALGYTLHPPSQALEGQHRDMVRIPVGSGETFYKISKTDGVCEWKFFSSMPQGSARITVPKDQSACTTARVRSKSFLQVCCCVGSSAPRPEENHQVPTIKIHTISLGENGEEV
Method in brief: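 Rat cortex membranes labelled with [3H]prazosin (0.3 nM), nonspecific binding with prazosin (10 µM). Nine drug concentrations spanning 3 log units, IC50 by log-probit analysis. Ki by Cheng–Prusoff using Kd from Scatchard saturation. At least three independent experiments in duplicate.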

Canis familiaris [10] = species: Canis familiaris; assay: Maximal contractile response obtained with the agonist (expressed as a percentage of the maximal contraction to phenylephrine in the dog saphenous vein); format: functional, Canis lupus familiaris; method in brief: as §1
[11] = Ratio of C20 obtained in the absence or presence of [C20 ( 0.1 mg of prazosin ) / C20 (control)]; format: functional
Method in brief: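 Pithed rats pretreated with tertatolol (100 mg/kg), then 10 min later with prazosin (100 µg/kg). Cumulative iv agonist doses given another 10 min later at 20 s intervals. Arterial pressure recorded, C20 (dose giving +20 mmHg) determined. Ratio calculated as C20(prazosin)/C20(control); 3–6 determinations.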

[12] = Ratio of C20 (pithed rat) to that of EC50 (saphenous vein); format: functional

Row | SMILES | Ki [1] [µM] | Ki [2] [µM] | C20 [3] [µg/kg] | EC50 (Canis familiaris [4]) [µM] | Ratio [5] | Max [6] [mmHg] | Emax (Canis familiaris [7]) | EC50 (Canis familiaris [8]) [µM] | Ki [9] [µM] | Emax (Canis familiaris [10]) | Ratio [11] | Ratio [12]
1 | COc1ccc2c(c1)CCC1(CNC=N1)C2 (centres undefined) | 0.087 | 1.2 |  |  |  |  |  |  |  |  |  | 
2 | Fc1cccc2c1CC1(CC2)CN=CN1 (centres undefined) | 0.012 | 0.152 | 4.6 | 2.3 | 1 | 131 | 75 | 57 | 2.5 | 99 | 0.6 | 
3 | COc1ccc2c(c1)CC1(CC2)CNC=N1 (centres undefined) | 0.018 | 0.193 |  |  |  |  |  |  |  |  |  | 
4 | COc1cccc2c1CC1(CC2)CNC=N1 (centres undefined) | 0.051 | 0.099 |  |  |  |  |  |  |  |  |  | 
5 | Clc1ccc2c(c1)CC1(CC2)CN=CN1 (centres undefined) |  |  | 6.3 | 5.5 | 5.8 | 116 | 0 |  |  | 72 | 2.6 | 1.15
6 | FC(F)(F)c1ccc(Cl)c(NC2=NCCN2)c1 | 1.56 | 0.179 | 10 | 5.1 | 2.2 | 73 | 22 | 4.7 | 65.8 | 81 | 33 | 
7 | Fc1ccc2c(c1)CC1(CC2)CN=CN1 (centres undefined) |  |  | 7.8 | 11 | 7.7 | 108 | 8 |  |  | 67 | 5 | 0.71
8 | NC1=NC2(CCc3cccc(Cl)c3C2)CO1 (centres undefined) | 0.0016 | 0.02 | 0.2 | 0.014 | 3 | 140 | 68 | 0.36 | 0.8 | 117 | 2 | 
9 | Clc1cc(Cl)c2c(c1)CC1(CC2)CN=CN1 (centres undefined) | 0.003 | 0.095 | 19 | 2 | 3.1 | 91 | 10 | 21 | 0.7 | 45 | 9.5 | 
10 | Cc1cc(C)c2c(c1)CC1(CC2)CN=CN1 (centres undefined) |  |  | 20 | 2.9 | 2.8 | 91 | 5 | 0.8 |  | 66 | 2.9 | 25
11 | Clc1ccc2c(c1)CCC1(CN=CN1)C2 (centres undefined) |  |  | 6.3 | 6 |  | 120 | 0 |  |  |  | 2.8 | 1.05
12 | CC(C)c1ccc2c(c1)CC1(CC2)CN=CN1 (centres undefined) |  |  | 245 | 4.3 | 2.9 | 66 | 0 |  |  | 53 | 2.9 | 57
13 | Cc1cc2c(cc1C)CC1(CC2)CN=CN1 (centres undefined) |  |  | 37 | 2.7 | 2.5 | 72 | 0 |  |  | 64 | 0.5 | 14
14 | COc1cccc2c1CCC1(CNC=N1)C2 (centres undefined) | 0.012 | 0.159 |  |  |  |  |  |  |  |  |  | 
